Data taken from paper PMC5645071 (Journal of controlled release : official journal of the …, 2015).

Assays:
[1] = system: H1650 cancer stem cell orthotopic lung tumor; assay type: in vivo; conditions: 20 mg/kg oral gavage, 30 days treatment
Caco-2 monolayers = experiment: Caco-2 permeability study; assay type: in vitro ADME
NF-КB = experiment: Western blot of tumor lysates: NF-КB; assay type: in vivo, Nu/nu mice
In short: (§1)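 Nu/nu mice bearing H1650 cancer-stem-cell tumours got vehicle or test compound by oral gavage, solution or self-emulsified form, 20 mg/kg (solution every other day). Tumour nodules were lysed in RIPA pH 8.0 with protease inhibitor; 50 µg protein (BCA) on 10% SDS-PAGE, nitrocellulose, 5% milk/TBST block, antibodies 1:1000, HRP secondary. Signal normalised to β-actin; three replicates, mean ± SEM, one-way ANOVA with Tukey test.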

SOX2 = experiment: Western blot of tumor lysates: SOX2; assay type: in vivo, Nu/nu mice
In short: as §1

[2] = system: H1650 cancer stem cell xenograft tumor; assay type: in vivo; conditions: 20 mg/kg oral gavage
[3] = Pharmacokinetics / bioavailability in dogs; assay type: in vivo
Bcl-2 = experiment: Western blot of tumor lysates: Bcl-2; assay type: in vivo, Nu/nu mice; conditions: densitometry
In short: as §1

Nanog = experiment: Western blot of tumor lysates: Nanog; assay type: in vivo, Nu/nu mice
lung tumor tissue = experiment: Hematoxylin and eosin staining of lung tumor tissue; assay type: in vivo, Nu/nu mice
In vitro release study = assay type: physicochemical; conditions: in 24 h, distilled water, 37 °C, 50 rpm
In short: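 Test formulation equivalent to 2 mg drug stirred in USP apparatus II with 200 ml distilled water, […], paddle 50 rpm. At set intervals, 1 ml aliquots were withdrawn, filtered and assayed by HPLC, with fresh medium replaced each time.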

[4] = mouse, in vivo, cited from earlier work
CSCs [5] = conditions: cited from earlier work
CSCs [6] = conditions: cited from earlier work; remark: listed apart in the source
[7] = i.v. bolus 0.5 mg/kg, two-compartment model

Molecule: 3, 3-Diindolylmethane-14 [DIM-14]
- decrease in average number of tumor nodules versus control [1]: 22%
- decrease in lung tumor volumes [1]: 34%
- decrease in lung tumor weights versus vehicle control [1]: 24%
- average Peff, A–B (Caco-2 monolayers; Caco-2, donor pH 6.5, acceptor pH 7.4): approximately 0.26 ± 0.05 × 10^−6 cm/s
- average Peff, B–A (Caco-2 monolayers; Caco-2, secretory direction): 0.41 ± 0.09 × 10^−6 cm/s
- expression of NF-КB (NF-КB): significantly down regulated
- reduction of relative SOX2 expression versus untreated control (SOX2): 1.9 fold
- decrease in average number of tumor nodules versus control [2]: 29%
- decrease in lung tumor volumes [2]: 29%
- decrease in lung tumor weights versus vehicle control [2]: 30%
- Volume of distribution (Vd) ([3]; i.v. bolus 0.5 mg/kg): 0.321 L/kg
- Volume of distribution at steady state (Vdss) ([3]; i.v. bolus 0.5 mg/kg): 0.319 L/kg
- K10 (elimination from central compartment) [3, 7]: 0.003 L/h
- K21 (peripheral to central compartment) [3, 7]: 0.15 L/h
- absolute oral bioavailability ([3]; oral 3.33 mg/kg): < 10%
- reduction of β-actin relative Bcl-2 expression versus untreated control tumors (Bcl-2): 1.8 fold
- decrease of relative Nanog expression versus untreated control (Nanog): 2.4 fold
- histological examination of lungs and tracheobronchial epithelium (lung tumor tissue; all groups): no signs of inflammation or edema
- tumor microvessels (H & E histology) (lung tumor tissue; treated tumors versus untreated mice): only occasional, isolated microvessels
- drug release (In vitro release study): ~ 10%

Molecule: COc1ccc(C(c2c[nH]c3ccccc23)c2c[nH]c3ccccc23)cc1 [DIM-5]
- Oral bioavaibility [4]: 39%

Molecule: Oc1ccc(C(c2c[nH]c3ccccc23)c2c[nH]c3ccccc23)cc1 [DIM-8]
- time to reach Cmax (Tmax) ([4]; po): about 60 min
- Oral bioavaibility [4]: 6%

Molecule: Clc1ccc(C(c2c[nH]c3ccccc23)c2c[nH]c3ccccc23)cc1 [DIM-12]
- Oral bioavaibility [4]: 42%

Molecule: CN(C)C(=N)N=C(N)N [Metformin]
- concentrations at which it works against CSCs (CSCs [5]): 100 to 300 µM

Molecule: CC[C@@H](C(=O)[C@@H](C)[C@@H](O)[C@H](C)[C@@H]1O[C@@H]([C@@H](CC)C(=O)O)CC[C@@H]1C)[C@H]1O[C@]2(C=C[C@@H](O)[C@]3(CC[C@@](C)([C@H]4CC[C@](O)(CC)[C@H](C)O4)O3)O2)[C@H](C)C[C@@H]1C [salinomycin]
- reduction of the proportion of CSCs relative to paclitaxel (CSCs [6]): more than 100 fold

Molecule: Lucifer Yellow [reference compound]
- mean permeability of paracellular control (Caco-2 monolayers; Caco-2): < 1.5 nm/s
